These results are taken from ChEMBL document CHEMBL1130878 (Bioorg Med Chem Lett, 1998).

The target in one assay is T1, Endothelin-1 receptor (Rattus norvegicus, UniProt P26684).
T1 sequence (P26684 whole entry): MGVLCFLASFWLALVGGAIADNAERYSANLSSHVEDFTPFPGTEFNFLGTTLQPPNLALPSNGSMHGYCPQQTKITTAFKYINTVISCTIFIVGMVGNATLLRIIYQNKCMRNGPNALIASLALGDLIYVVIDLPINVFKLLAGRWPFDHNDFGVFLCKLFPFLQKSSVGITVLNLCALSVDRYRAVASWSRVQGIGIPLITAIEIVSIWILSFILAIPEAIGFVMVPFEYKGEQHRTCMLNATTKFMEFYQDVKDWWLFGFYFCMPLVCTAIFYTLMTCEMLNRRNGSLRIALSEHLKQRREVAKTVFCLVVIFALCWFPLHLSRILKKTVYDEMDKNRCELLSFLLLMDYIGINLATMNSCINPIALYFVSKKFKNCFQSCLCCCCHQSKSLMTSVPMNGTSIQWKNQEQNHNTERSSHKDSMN
Kind of assay: In vitro ability to inhibit specific [125I]ET1 binding to rat aorta membranes Endothelin A receptor. The assay is classed as tissue-based.

Assay [1] deals with T2, Endothelin receptor type B (Sus scrofa, UniProt P35463).
T2 sequence (P35463 whole entry): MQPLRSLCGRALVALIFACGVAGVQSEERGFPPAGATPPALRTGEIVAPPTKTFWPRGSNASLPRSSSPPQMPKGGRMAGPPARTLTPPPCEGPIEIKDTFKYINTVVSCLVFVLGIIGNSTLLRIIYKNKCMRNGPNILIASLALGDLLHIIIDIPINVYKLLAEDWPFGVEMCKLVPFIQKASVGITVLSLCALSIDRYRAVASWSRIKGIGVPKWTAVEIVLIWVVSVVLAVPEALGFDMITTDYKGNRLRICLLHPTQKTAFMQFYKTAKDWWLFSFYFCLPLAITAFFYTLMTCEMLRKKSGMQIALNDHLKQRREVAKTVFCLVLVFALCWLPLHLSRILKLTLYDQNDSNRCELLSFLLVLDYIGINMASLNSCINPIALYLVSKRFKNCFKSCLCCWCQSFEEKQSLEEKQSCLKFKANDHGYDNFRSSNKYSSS
Kind of assay: In vitro ability to inhibit specific [125I]ET1 binding to porcine kidney (inner medulla) membranes Endothelin B receptor.

For a further assay, the species on record is Rattus norvegicus. Put plainly: Compound was evaluated for the functional assay performed by obtaining ET-1 concentration-response curves [pA2(ETA)] in isolated rat aortic rings. Conditions: Aorta, read-out: pA2 (converted). The method in brief:
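Functional ETA assay: ET-1 concentration-response curves in isolated rat aortic rings with the endothelium removed. Antagonism is expressed as pA2.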

Compound `COc1ccc(C(=O)/C(Cc2cc(OC)c(OC)c(OC)c2)=C(\C(=O)O)c2ccc3nsnc3c2)c(F)c1` registered an IC50 at Endothelin-1 receptor of 3 nM.

With `COc1ccc(C(=O)/C(Cc2ccc3c(c2)CCO3)=C(\C(=O)O)c2ccc3nsnc3c2)cc1`, the half-inhibitory concentration (IC50) in assay [1] was 1400 nM; at Endothelin-1 receptor, 3.4 nM. For `COc1ccc(C(=O)/C(Cc2cc(OC(C)C)c(OC(C)C)c(OC(C)C)c2)=C(\C(=O)O)c2ccc3nsnc3c2)cc1`, the 50% inhibitory concentration (IC50) in assay [1] came out at 220 nM; on Endothelin-1 receptor, 57 nM. For `COc1ccc(C(=O)/C(Cc2cc(OC)c(OC)c(OC)c2)=C(\C(=O)O)c2ccc3nsnc3c2)cc1C`, in that order: 260 nM and 1.4 nM.

Turning to `COc1cc(C/C(C(=O)c2ccc3c(c2)OCO3)=C(/C(=O)O)c2ccc3nsnc3c2)cc(OC)c1OC`, the 50% inhibitory concentration (IC50) in assay [1] was 400 nM; at Endothelin-1 receptor, 6.5 nM. With `COc1ccc(C(=O)/C(Cc2ccc(OC)c(F)c2)=C(\C(=O)O)c2ccc3nsnc3c2)cc1`, the concentration for half-maximal inhibition (IC50) in assay [1] was 2900 nM; at Endothelin-1 receptor, 14 nM. Take `COc1cccc(C(=O)/C(Cc2cc(OC)c(OC)c(OC)c2)=C(\C(=O)O)c2ccc3nsnc3c2)c1`: the results for the 50% inhibitory concentration (IC50) (in assay [1]; at Endothelin-1 receptor) were 1800 nM and 4.6 nM, respectively. Consider `COc1cc(C/C(C(=O)c2ccc(OC(C)C)c(F)c2)=C(/C(=O)O)c2ccc3nsnc3c2)cc(OC)c1OC`, for which the IC50 amounted to 290 nM in assay [1] and 65 nM on Endothelin-1 receptor.

`COc1cc(C/C(C(=O)c2cc(OC)c(OC)c(OC)c2)=C(/C(=O)O)c2ccc3nsnc3c2)cc(OC)c1OC`: the IC50 in assay [1] was 340 nM; at Endothelin-1 receptor, 3.7 nM. For `COc1ccc(C/C(C(=O)c2ccc(OC)cc2)=C(/C(=O)O)c2ccc3nsnc3c2)cc1`, in that order: 1800 nM and 28 nM. For `COc1ccc(C(=O)/C(Cc2ccccc2OC)=C(\C(=O)O)c2ccc3nsnc3c2)cc1`, the IC50 in assay [1] is 820 nM; on Endothelin-1 receptor, 3.4 nM. For the compound `COc1cc(C/C(C(=O)c2ccc(OC(F)F)cc2)=C(/C(=O)O)c2ccc3nsnc3c2)cc(OC)c1OC`, the half-inhibitory concentration (IC50) in assay [1] was determined as 1900 nM; on Endothelin-1 receptor it was 160 nM. For `COc1cc(C/C(C(=O)c2ccc(OC(C)C)cc2)=C(/C(=O)O)c2ccc3nsnc3c2)cc(OC)c1OC`, in that order: 550 nM and 64 nM. For the compound `COc1ccccc1C(=O)/C(Cc1cc(OC)c(OC)c(OC)c1)=C(\C(=O)O)c1ccc2nsnc2c1`, the half-inhibitory concentration (IC50) was determined as 4800 nM in assay [1] and 16 nM on Endothelin-1 receptor. `COc1cc(F)ccc1C(=O)/C(Cc1cc(OC)c(OC)c(OC)c1)=C(\C(=O)O)c1ccc2nsnc2c1`: at Endothelin-1 receptor, the IC50 worked out at 12 nM. For `COc1ccc(C(=O)/C(Cc2ccccc2)=C(\C(=O)O)c2ccc3nsnc3c2)cc1`, the IC50 in assay [1] was 1200 nM; on Endothelin-1 receptor, 26 nM. Further, the Kb in the assay filed under Rattus norvegicus is 25.1 nM. In the case of `COc1cc(C/C(C(=O)c2ccc3c(c2)CCO3)=C(/C(=O)O)c2ccc3nsnc3c2)cc(OC)c1OC`, the concentration for half-maximal inhibition (IC50) worked out at 460 nM in assay [1] and 28 nM at Endothelin-1 receptor. `COc1ccc(C(=O)/C(Cc2ccc(SC)cc2)=C(\C(=O)O)c2ccc3nsnc3c2)cc1`: the IC50 in assay [1] was 3200 nM; on Endothelin-1 receptor it was 17 nM. With `COc1ccc(C(=O)/C(Cc2cc(OC)c(OC)c(OC)c2)=C(\C(=O)O)c2ccc3nsnc3c2)cc1Cl`, the figures for the IC50 (in assay [1]; at Endothelin-1 receptor) were 180 nM and 1 nM, respectively. For the compound `COc1ccc(C(=O)/C(Cc2ccccc2)=C(\C(=O)O)c2ccc3c(c2)OCO3)cc1`, the results for the half-inhibitory concentration (IC50) (in assay [1]; on Endothelin-1 receptor) were 4550 nM and 7.4 nM, respectively. For `COc1ccc(C(=O)/C(Cc2cccc(OC)c2)=C(\C(=O)O)c2ccc3nsnc3c2)cc1`, in that order: 1000 nM and 3.4 nM. Regarding `COc1ccc(C(=O)/C(Cc2ccc(OC(C)(C)C)cc2)=C(\C(=O)O)c2ccc3nsnc3c2)cc1`, the half-inhibitory concentration (IC50) in assay [1] is 1600 nM; at Endothelin-1 receptor, 580 nM. As to `COc1ccc(C(=O)/C(Cc2ccc3c(c2)OCO3)=C(\C(=O)O)c2ccc3nsnc3c2)cc1`, the results for the half-maximal inhibitory concentration (IC50) (in assay [1]; on Endothelin-1 receptor) were 1500 nM and 66 nM, respectively.
